ChEMBL document CHEMBL1146462, “New communesin derivatives from the fungus Penicillium sp. derived from the Mediterranean sponge Axinella verrucosa” (J Nat Prod, 2004)
Converted amounts (≈) assume the structure as drawn. The source made the active and inactive calls. No cut-off for these calls is given here.

Experiments:
[1] = Toxicity in Artemia salina; format: organism-based; conditions: in vivo
[2] = tested on: L-428; assay: Antiproliferative activity against human L428 cells after 48 hrs by MTT assay; format: functional
Method in brief: (§1)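 Human leukemia cell lines were tested for antiproliferative activity by MTT assay and by radioactive thymidine incorporation. Results are given as ED₅₀ in μg/mL.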

[3] = tested on: MOLT-3; assay: Antiproliferative activity against human MOLT3 cells after 48 hrs by MTT assay; format: functional; conditions: MOLT-3, 48 h, read-out: ED50 (the source's name); method in brief: as §1
[4] = Antiproliferative activity against human SUP-B15 cells after 48 hrs by MTT assay; format: functional; conditions: SUP-B15, 48 h, read-out: ED50 (the source's name); method in brief: as §1
[5] = tested on: U-937; assay: Antiproliferative activity against human U937 cells after 48 hrs by MTT assay; format: functional; conditions: U-937, 48 h, read-out: ED50 (the source's name); method in brief: as §1
[6] = tested on: THP-1; assay: Antiproliferative activity against human THP1 cells after 48 hrs by MTT assay; format: functional; conditions: THP-1, 48 h, read-out: ED50 (the source's name); method in brief: as §1
[7] = Antiproliferative activity against human NAMALWA cells after 48 hrs by MTT assay; format: functional; conditions: NAMALVA, read-out: ED50 (the source's name); method in brief: as §1

Structure (SMILES) | LC50 [1] [µg/mL] | Activity [2] | EC50 [3] [µg/mL] | EC50 [4] [µg/mL] | EC50 [5] [µg/mL] | EC50 [6] [µg/mL] | EC50 [7] [µg/mL] | EC50 ([2]; L-428, 48 h, read-out: ED50 (the source's name)) [µg/mL]
C/C=C/C=C/C(=O)N1CC[C@@]23c4ccccc4N[C@@H]4N(C=O)c5cccc6c5[C@@]42CCN([C@@H]13)[C@@H]6[C@H]1OC1(C)C [COMMUNESIN D] | 0.57 (≈ 1.09 µM) | inactive | 9.9 (≈ 18.9 µM) | 9 (≈ 17.2 µM) | 13.1 (≈ 25.1 µM) | 16.2 (≈ 31 µM) | 14.6 (≈ 27.9 µM) | 
C/C=C/C=C/C(=O)N1CC[C@@]23c4ccccc4N[C@@H]4Nc5cccc6c5[C@@]42CCN([C@@H]13)[C@@H]6[C@H]1OC1(C)C [COMMUNESIN C] | 1.96 (≈ 3.96 µM) | inactive | 8.6 (≈ 17.4 µM) | 10.8 (≈ 21.8 µM) | 11.3 (≈ 22.8 µM) | 13.1 (≈ 26.5 µM) | 8.2 (≈ 16.6 µM) | 
C/C=C/C=C/C(=O)N1CC[C@@]23c4ccccc4N[C@@H]4N(C)c5cccc6c5[C@@]42CCN([C@@H]13)[C@@H]6[C@H]1OC1(C)C [COMMUNESIN B] | 0.3 (≈ 0.59 µM) |  | 8.1 (≈ 15.9 µM) | 7.2 (≈ 14.2 µM) | 10.4 (≈ 20.4 µM) | 11.4 (≈ 22.4 µM) | 9.9 (≈ 19.5 µM) | > 20
